CHO parental Ca: signal in parental CHO cells, OX1R antagonist counter-screen; AID 463079; 330,000 tested, 0.63% active; parental CHO-K1, ATP-induced calcium, Fluo-8 fluorescence; inhibition, % at 5.6 µM;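 active = inhibition above that plate's mean sample inhibition plus 3 SD, cut at about 26% in these data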;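 also: 0% = ATP-challenged DMSO wells and 100% = DMSO wells without ATP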
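Assay system: untransfected parental CHO cell line. Also added: ATP agonist challenge. Dosing: one dose, 5.6 µM nominal. Measured by: Fluo-8 fluorescence. Read-out: % inhibition. Benchmarks: ATP wells versus no-ATP DMSO wells. Repeats: no replicates.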
OX1R antag-1: blocks the human orexin 1 receptor; O43613; OX1R-expressing cells, FRET antagonist read-out; inhibition, % at 6.6 µM; 330,000 tested, 1.8% active; AID 485270; in the data active = inhibition mostly above about 38%, no sharp cut-off; inactive = mostly below about 40%;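 also: 0% = agonist challenge alone and 100% = reference antagonist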
EP2 antag: EP2 receptor (human) inhibition; P43116; C6 glioma cells expressing human EP2, cAMP TR-FRET; cells stimulated with saturating PGE2; inhibition, % at 25 µM; 260,000 tested, 0.52% active; AID 1422;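 active = percent inhibition above 40 after rounding to a whole number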;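 also: rat C6 glioma host cells with rolipram phosphodiesterase inhibitor present; the protocol text gives 20 µM as final concentration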
Target sequence (P43116 whole entry, looked up): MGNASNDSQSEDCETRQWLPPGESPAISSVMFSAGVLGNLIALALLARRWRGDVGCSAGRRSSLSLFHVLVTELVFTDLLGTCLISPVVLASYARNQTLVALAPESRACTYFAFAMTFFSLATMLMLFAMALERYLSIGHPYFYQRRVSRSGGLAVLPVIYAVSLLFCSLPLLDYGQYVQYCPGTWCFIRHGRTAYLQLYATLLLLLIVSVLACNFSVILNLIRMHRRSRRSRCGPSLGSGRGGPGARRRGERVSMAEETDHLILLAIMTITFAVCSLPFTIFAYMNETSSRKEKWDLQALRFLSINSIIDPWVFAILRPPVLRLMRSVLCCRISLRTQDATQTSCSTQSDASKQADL
EP2 modulator: EP2 receptor (human) modulation; P43116; EP2-expressing cells, cAMP HTRF FRET, PGE2 co-stimulation; induction, % at 25 µM; 260,000 tested, 0.83% active; AID 940;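 active = compounds whose cAMP rise, as percent of the full-agonist control response, exceeds 60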;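 also: rat C6 glioma line stably carrying human EP2 under a CMV promoter; the protocol text gives 20 µM as final concentration; 100% = response of wells given 1 µM PGE2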
GPR7 antag: blocks human GPR7 receptor signaling; P48145; AID 1861; GPR7-expressing cells, fluorescence antagonist assay; 290,000 tested, 1.1% active; inhibition, % at 4.4 µM; in the data active = inhibition above about 16%, passing the limit was not always enough;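 also: cells stimulated with the agonist NPW; 0% = agonist with vehicle and 100% = vehicle without agonist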
OX1R antag-2: antagonists of human orexin 1 receptor; 330,000 tested, 0.43% active; inhibition, % at 5 µM; CHO/OX1R cells, Fluo-8 calcium fluorescence, orexin A;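 active = inhibition above its plate's threshold, mean inhibition of all tested compounds on the plate plus 3 SD, cut at about 37% in these data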;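 also: 0% = orexin A challenge wells and 100% = SB-334867-A antagonist wells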
* hit, by the source's call; . = no result given. Hits are enriched below; roughly 3.7% of the tested compounds scored in any of these assays.

SMILES	CHO parental Ca	OX1R antag-1	EP2 antag	EP2 modulator	GPR7 antag	OX1R antag-2
COc1ccc(/C=N/NC(=S)NC2CCS(=O)(=O)C2)cc1 (centres undefined)	-2	9	4	-13	8	8
Nc1nnc(CC(=O)N2CCCCC2)s1	-4	-2	7	-4	-7	-14
O=C(O)c1cc(Cl)c(Cl)cc1C(=O)N1CCOCC1	8	4	17	3	-7	28
CCCc1nnc(SCC(=O)NC2CCCCC2)n1CCOC	0	3	.	.	6	3
CC(=O)CCc1oc2ccccc2c1-c1ccccc1	-15	8	5	79*	-16	-39
CC(C)CCNC(=O)CN(C)S(=O)(=O)c1cccc2nsnc12	-1	52	12	-5	-1	-42
COc1cccc2[nH]c(C(=O)NC(C)c3ccccc3)cc12 (centres undefined)	-10	-11	.	.	-9	-19
C=CCn1c(C)c(/C=C/c2cc[n+](C)cc2)c2ccccc21	16	48*	.	.	-1	1
COc1cccc2cc(C(=O)NC3CC(C)(C)NC(C)(C)C3)c(=O)oc12	-5	35	15	.	-1	-2
COc1ccc(C(CCNCc2ccccc2)c2ccc(F)cc2)cc1 (centres undefined)	-17	2	2	6	24	-39
COc1ccc(C(=O)Oc2c(C)occc2=O)cc1OC	-6	17	9	32	-20	-3
CCc1cccc(CC)c1NC(=O)CSc1nc2cc3c(cc2cc1C#N)OCCO3	.	.	33	63*	.	.
CC1=NN(c2ccc(Cl)cc2)C(=O)C1C(c1ccccc1O)c1c(C)[nH]n(-c2ccc(Cl)cc2)c1=O (centres undefined)	5	45	16	-34	2	1
O=C(O)CCCNc1cc(N2CCN(C(=O)c3ccco3)CC2)c2noc3c2c1C(=O)c1ccccc1-3	-16	58*	.	.	-14	-20
COc1ccc(NC(=O)N2CCCC2C(=O)Nc2ccc(C)c(F)c2)cc1 (centres undefined)	.	.	8	4	.	.
Cc1ccc2cc(CN(CCO)C(=O)c3ccccc3)c(=O)[nH]c2c1C	.	.	6	-57	.	.
COc1ccc(/C=C/C(=O)NCc2cccnc2)cc1	-4	8	8	-3	-1	-4
Cn1ncc(Cl)c1C(=O)N1CCN(c2cccc(Cl)c2)CC1	-10	3	.	.	3	-27
Cc1cc(Oc2ccc3ccccc3c2)nc(SCC(=O)c2ccccc2)n1	-4	33	10	50	32*	-23
Cc1cccc(NC(=O)COC(=O)c2cccc(S(=O)(=O)N3CCCCCC3)c2)c1	4	17	.	.	.	17
Cc1ccc(NC(=O)c2ccco2)c(NC(=O)CN2C(=O)c3ccccc3C2=O)c1	-8	27	8	7	-3	-34
O=C(NCc1ccccc1)c1ccc(=O)[nH]n1	-10	15	7	14	1	-10
Cc1ccc(S(=O)(=O)N(CCC(=O)NCc2ccccc2F)c2ccccc2)cc1	-19	25*	.	.	.	-6
CCc1cccc(C)c1NC(=O)Cc1ccsc1	-21	19	.	.	-9	-2
COc1ccc(C(=O)C(CCC(CNC(C)(C)C)C(=O)c2ccc(OC)cc2)CNC(C)(C)C)cc1 (centres undefined)	8	7	3	-2	79*	-2
SMILES	CHO parental Ca	OX1R antag-1	EP2 antag	EP2 modulator	GPR7 antag	OX1R antag-2
CCn1cc(/C=C/c2cc[n+](C)cc2)c2ccccc21	-4	45*	.	.	16	-18
Nc1ccc2nc3c(=O)n(C4CCCCC4)c(=O)[nH]c3nc2c1	39*	53	6	0	5	46*
CN(C)C=Nc1ccc2nc3c(cc2c1)[nH]c1ccccc13	-2	55*	.	.	2	8
O=[N+]([O-])c1cc(-c2ccc(/C=N\n3cnnc3)o2)cc([N+](=O)[O-])c1	-9	69*	.	.	-11	-14
N=C(c1cccc([N+](=O)[O-])c1)N1CCCCC1	-2	33	4	-3	0	-5
O=C(O)CN1C(=O)S/C(=C\c2cccnc2)C1=O	6	8	5	4	-3	-8
Cc1ccc(C(C)C)c(OCc2nn(CC(=O)c3ccc(Cl)cc3)c3[n+]2CCCCC3)c1	13	16	2	38	38*	-10
N#Cc1ccc(NC(=O)CSc2nc(N)c(C#N)cc2C#N)cc1	.	.	43*	-5	.	.
COc1ccc(CCNC(=O)CCNS(=O)(=O)c2cccc3nsnc23)cc1OC	-18	61*	-1	22	-6	-16
CC(=O)N1CCN(C(=O)COC(=O)/C=C/c2ccccc2[N+](=O)[O-])CC1	1	37*	.	.	.	5
Cc1ccc(N(CC(=O)NCCc2ccc(F)cc2)S(=O)(=O)c2ccc(Cl)c([N+](=O)[O-])c2)c(C)c1	-2	18	10	23	48*	5
CN(C)S(=O)(=O)c1cccc(NC(=O)c2ccc(COc3ccccc3)cc2)c1	56*	11	.	.	25	29
Cc1cccc(C(=O)N2CCN(c3ccc([N+](=O)[O-])c(N4CCOCC4)c3)CC2)c1	-10	75*	8	26	-2	-61
CCN(CC)C(=O)CSc1nc2ccc(NC(=O)CSc3nnc(COc4ccccc4C)n3C)cc2s1	-18	17	18	-26	-11	-8
CN(c1ccccc1)S(=O)(=O)c1ccc(C(=O)N2CCc3ccccc3C2)cc1	-5	10	6	-52	20*	-20
C/C=C/Cn1c(Br)nc2c1c(=O)[nH]c(=O)n2C	-4	17	6	10	-11	-13
CCc1ccc(S(=O)(=O)N/N=C(/C)c2ccncc2)cc1	-3	16	.	.	-10	-10
O=C(Nc1ccc([N+](=O)[O-])cc1)Nc1ccc(Cl)cc1F	43*	40	13	-53	9	48*
COCC(=O)Nc1ncc(S(=O)(=O)c2ccc([N+](=O)[O-])cc2)s1	4	22	7	7	-6	-13
O=S(=O)(Nc1ccc(Br)cn1)c1cccs1	7	4	2	26	-1	-13
Cn1cc(C(=O)N/N=C/c2c(O)ccc3ccccc23)ccc1=O	-12	39*	5	-61	-3	-12
O=C(Nc1ccc(Cl)cn1)C1CCCN1S(=O)(=O)c1cccc2ccccc12 (centres undefined)	-10	64*	8	-16	-6	3
COc1c(/C=C2\SC(=Nc3ccccc3Cl)NC2=O)cccc1[N+](=O)[O-]	-7	68*	.	.	-19	-14
O=C(Nc1ccccc1O)c1ccc([N+](=O)[O-])cc1	16	33*	.	.	-2	-3
Cc1ccc(Sc2ccc(S(=O)(=O)Nc3ccc(C(=O)O)cc3)cc2)cc1C	48*	6	.	.	.	42

Screens from PubChem.
